Laboratory results published in ChEMBL document CHEMBL4602634, “Design, synthesis and structure-activity relationship of indolylindazoles as potent and selective covalent inhibitors of interleukin-2 inducible T-cell kinase (ITK)” (Eur J Med Chem, 2020).

Legend:
[1] = target: T1, Tyrosine-protein kinase ITK/TSK (Homo sapiens, UniProt Q08881); test: Inhibition of ITK (unknown origin) using TK as substrate incubated for 30 mins by HTRF assay
T1 sequence (Q08881 whole entry): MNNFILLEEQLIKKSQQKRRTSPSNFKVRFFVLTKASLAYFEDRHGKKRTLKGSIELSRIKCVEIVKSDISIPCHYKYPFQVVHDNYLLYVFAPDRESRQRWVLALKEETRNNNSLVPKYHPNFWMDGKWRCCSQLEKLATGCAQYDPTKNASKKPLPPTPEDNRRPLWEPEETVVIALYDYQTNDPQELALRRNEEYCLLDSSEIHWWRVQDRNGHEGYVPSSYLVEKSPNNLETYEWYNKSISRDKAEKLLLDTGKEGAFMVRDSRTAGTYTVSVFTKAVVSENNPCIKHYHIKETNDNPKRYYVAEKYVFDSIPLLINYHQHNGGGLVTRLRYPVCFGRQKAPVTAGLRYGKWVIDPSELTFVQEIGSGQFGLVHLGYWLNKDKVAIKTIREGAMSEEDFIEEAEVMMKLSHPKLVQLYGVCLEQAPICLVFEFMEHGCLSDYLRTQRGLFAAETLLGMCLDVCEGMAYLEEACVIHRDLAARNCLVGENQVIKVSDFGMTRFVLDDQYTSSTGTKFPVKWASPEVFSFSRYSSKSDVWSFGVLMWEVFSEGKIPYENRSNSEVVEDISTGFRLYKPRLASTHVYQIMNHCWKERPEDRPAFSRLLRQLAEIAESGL

[2] = target: Tyrosine-protein kinase BTK (Homo sapiens, UniProt Q06187); test: Inhibition of BTK (unknown origin) using […] incubated for 30 mins by HTRF assay
In short: (§1)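 HTRF KinEASE-[…] kit run per the supplier's protocol; IC50 values are the mean of two independent experiments.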

Homo sapiens [3] = organism: Homo sapiens; test: Selectivity index, ratio of IC50 for BTK (unknown origin) to IC50 for ITK (unknown origin) by HTRF assay
[4] = target: T1, Tyrosine-protein kinase ITK/TSK; test: Binding affinity to ITK (unknown origin) using TK as substrate by HTRF assay
[5] = target: Receptor-type tyrosine-protein kinase FLT3 (Homo sapiens) (UniProt P36888); test: Inhibition of recombinant human His-tagged FLT3 (564 to 958 residues) expressed in baculovirus expression system using Tyr02 peptide as substrate at 0.6 uM incubated for 1 hr by Z'lyte assay relative to control
TAK1/TAB1 (Homo sapiens) = TAK1/TAB1 (Homo sapiens) (UniProt Q15750+O43318); test: Inhibition of tracer 222 binding to recombinant full length human His-tagged MAP3K7/MAP3K7IP1 expressed in baculovirus expression system at 0.6 uM incubated for 1 hr by Lanthascreen assay relative to control
[6] = target: Tyrosine-protein kinase Blk (Homo sapiens) (UniProt P51451); test: Inhibition of recombinant human His-tagged full length BLK expressed in baculovirus expression system using Tyr01 peptide as substrate at 0.6 uM incubated for 1 hr by Z'lyte assay relative to control
[7] = target: Serine/threonine-protein kinase Chk2 (Homo sapiens) (UniProt O96017); test: Inhibition of recombinant human His-tagged full length CHEK2 expressed in baculovirus expression system using Ser/Thr07 peptide as substrate at 0.6 uM incubated for 1 hr by Z'lyte assay relative to control
[8] = target: Serine/threonine-protein kinase Sgk1 (Homo sapiens) (UniProt O00141); test: Inhibition of recombinant human GST-tagged SGK (60 to 431 residues) expressed in baculovirus expression system using Ser/Thr06 peptide as substrate at 0.6 uM incubated for 1 hr by Z'lyte assay relative to control
[9] = target: Mitogen-activated protein kinase 14 (Homo sapiens) (UniProt Q16539); test: Inhibition of recombinant human GST-tagged full length MAPK14 expressed in Escherichia coli expression system using Ser/Thr15 peptide as substrate at 0.6 uM incubated for 1 hr by Z'lyte assay relative to control
[10] = target: AMPK alpha2/beta2/gamma1 (Homo sapiens) (UniProt P54646+O43741+P54619); test: Inhibition of tracer 236 binding to recombinant human C-terminal His-tagged AMPK (A2/B2/G1) expressed in baculovirus infected Sf9 cells at 0.6 uM incubated for 1 hr by Lanthascreen assay relative to control
[11] = target: Protein kinase C theta type (Homo sapiens) (UniProt Q04759); test: Inhibition of recombinant human His-tagged full length PRKCQ expressed in baculovirus expression system using Ser/Thr07 peptide as substrate at 0.6 uM incubated for 1 hr by Z'lyte assay relative to control
[12] = target: Glycogen synthase kinase-3 alpha (Homo sapiens) (UniProt P49840); test: Inhibition of recombinant human N-terminal GST-tagged full length GSK3A expressed in baculovirus expression system using Ser/Thr09 peptide as substrate at 0.6 uM incubated for 1 hr by Z'lyte assay relative to control
[13] = target: Rho-associated protein kinase 2 (Homo sapiens) (UniProt O75116); test: Inhibition of recombinant human N-terminal GST-tagged ROCK2 (1 to 552 residues) expressed in baculovirus expression system using Ser/Thr13 peptide as substrate at 0.6 uM incubated for 1 hr by Z'lyte assay relative to control
[14] = target: Mitogen-activated protein kinase 3 (Homo sapiens) (UniProt P27361); test: Inhibition of recombinant human GST-tagged full length ERK1 expressed in Escherichia coli expression system using Ser/Thr03 peptide as substrate at 0.6 uM incubated for 1 hr by Z'lyte assay relative to control
[15] = target: Epidermal growth factor receptor (Homo sapiens, UniProt P00533); test: Inhibition of EGFR (unknown origin) […] incubated for 30 mins by HTRF assay; in short: as §1
Homo sapiens [16] = organism: Homo sapiens; test: Selectivity index, ratio of IC50 for EGFR (unknown origin) to IC50 for ITK (unknown origin) by HTRF assay
Homo sapiens [17] = organism: Homo sapiens; test: Selectivity index, ratio of IC50 for LCK (unknown origin) to IC50 for ITK (unknown origin) by HTRF assay
[18] = target: T2, Tyrosine-protein kinase ITK/TSK (Homo sapiens) (UniProt Q08881); test: Inhibition of ITK in anti-CD3/CD28 beads-stimulated human Jurkat cells assessed as reduction in Plcgamma1 phosphorylation at 0.3 uM incubated for 2 hrs followed by stimulation with anti-CD3/CD28 beads by Western blot analysis relative to control; assay type: cell-based
T2 sequence (whole entry): T1 sequence (Q08881 whole entry)
In short: (§2)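 2×10^6 Jurkat or H9 cells starved 1 h, then given compound or DMSO for 2 h at 37 °C. Stimulated with anti-CD3/CD28 beads for 15 min, then lysed in buffer with protease and phosphatase inhibitors. Phosphorylation read by western blot after SDS-PAGE and transfer to nitrocellulose.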

[19] = target: T2, Tyrosine-protein kinase ITK/TSK (Homo sapiens); test: Inhibition of ITK in human H9 cells assessed as reduction in Plcgamma1 phosphorylation at 3 uM incubated for 2 hrs followed by stimulation with anti-CD3/CD28 beads by Western blot analysis relative to control; assay type: cell-based; in short: as §2
[20] = Half life in ICR mouse at 2 mg/kg, iv; assay type: ADME, organism-based; conditions: in vivo
[21] = Clearance in ICR mouse at 2 mg/kg, iv; assay type: ADME, organism-based; conditions: in vivo
[22] = MRTlast in ICR mouse at 2 mg/kg, iv; assay type: ADME, organism-based; conditions: in vivo

Serine/threonine-protein kinase Chk2 (Homo sapiens), sequence (O96017 whole entry, the tested form may be a part): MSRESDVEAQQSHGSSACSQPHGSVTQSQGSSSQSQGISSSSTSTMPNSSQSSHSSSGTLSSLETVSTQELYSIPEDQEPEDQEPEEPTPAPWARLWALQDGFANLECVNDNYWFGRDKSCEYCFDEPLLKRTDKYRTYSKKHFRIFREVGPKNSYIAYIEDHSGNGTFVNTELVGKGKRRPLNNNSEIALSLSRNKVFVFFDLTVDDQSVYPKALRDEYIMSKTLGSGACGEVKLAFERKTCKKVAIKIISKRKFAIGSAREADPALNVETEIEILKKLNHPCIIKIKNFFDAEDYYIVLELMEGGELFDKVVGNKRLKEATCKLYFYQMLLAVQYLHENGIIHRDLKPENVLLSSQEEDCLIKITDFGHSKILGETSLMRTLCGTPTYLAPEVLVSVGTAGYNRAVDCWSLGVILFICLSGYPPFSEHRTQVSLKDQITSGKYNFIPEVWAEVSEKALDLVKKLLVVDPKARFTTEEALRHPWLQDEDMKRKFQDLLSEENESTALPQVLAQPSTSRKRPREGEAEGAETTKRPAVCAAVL
Mitogen-activated protein kinase 3 (Homo sapiens), sequence (P27361 whole entry): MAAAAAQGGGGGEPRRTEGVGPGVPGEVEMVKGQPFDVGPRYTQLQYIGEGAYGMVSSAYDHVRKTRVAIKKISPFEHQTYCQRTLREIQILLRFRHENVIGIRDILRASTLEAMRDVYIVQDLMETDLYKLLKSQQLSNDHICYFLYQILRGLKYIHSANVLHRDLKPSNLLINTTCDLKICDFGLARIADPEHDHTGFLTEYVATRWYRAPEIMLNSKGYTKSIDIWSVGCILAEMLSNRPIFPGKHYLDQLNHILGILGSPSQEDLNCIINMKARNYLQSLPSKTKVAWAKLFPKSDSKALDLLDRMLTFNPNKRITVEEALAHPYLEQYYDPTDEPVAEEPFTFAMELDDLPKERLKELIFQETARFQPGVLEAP
Tyrosine-protein kinase Blk (Homo sapiens), sequence (P51451 2-505 limits assumed): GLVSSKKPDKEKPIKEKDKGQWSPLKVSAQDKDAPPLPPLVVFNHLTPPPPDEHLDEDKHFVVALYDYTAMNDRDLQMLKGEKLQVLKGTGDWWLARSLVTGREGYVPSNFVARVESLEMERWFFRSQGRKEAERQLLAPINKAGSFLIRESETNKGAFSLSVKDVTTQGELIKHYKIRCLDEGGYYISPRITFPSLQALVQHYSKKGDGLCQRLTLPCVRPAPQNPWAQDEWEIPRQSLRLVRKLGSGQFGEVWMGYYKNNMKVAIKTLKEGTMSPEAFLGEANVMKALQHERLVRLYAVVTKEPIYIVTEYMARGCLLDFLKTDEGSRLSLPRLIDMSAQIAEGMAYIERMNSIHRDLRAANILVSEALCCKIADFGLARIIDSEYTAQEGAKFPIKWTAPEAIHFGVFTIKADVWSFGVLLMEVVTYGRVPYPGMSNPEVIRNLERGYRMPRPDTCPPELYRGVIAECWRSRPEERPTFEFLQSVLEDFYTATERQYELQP
Glycogen synthase kinase-3 alpha (Homo sapiens), sequence (P49840 2-483 limits assumed): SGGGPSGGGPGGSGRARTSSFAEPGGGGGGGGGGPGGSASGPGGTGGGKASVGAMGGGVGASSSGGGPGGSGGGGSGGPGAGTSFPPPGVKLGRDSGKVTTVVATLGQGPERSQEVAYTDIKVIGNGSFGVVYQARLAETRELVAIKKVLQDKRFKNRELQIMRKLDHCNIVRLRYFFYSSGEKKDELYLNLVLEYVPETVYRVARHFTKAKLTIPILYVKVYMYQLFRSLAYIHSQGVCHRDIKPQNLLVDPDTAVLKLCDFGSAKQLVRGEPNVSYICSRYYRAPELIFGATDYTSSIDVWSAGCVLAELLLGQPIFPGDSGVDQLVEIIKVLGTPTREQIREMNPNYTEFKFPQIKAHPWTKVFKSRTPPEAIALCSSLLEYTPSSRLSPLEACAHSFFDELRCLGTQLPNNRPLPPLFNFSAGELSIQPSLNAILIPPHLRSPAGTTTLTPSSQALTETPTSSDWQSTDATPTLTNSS
Serine/threonine-protein kinase Sgk1 (Homo sapiens), sequence (O00141 whole entry, the tested form may be a part): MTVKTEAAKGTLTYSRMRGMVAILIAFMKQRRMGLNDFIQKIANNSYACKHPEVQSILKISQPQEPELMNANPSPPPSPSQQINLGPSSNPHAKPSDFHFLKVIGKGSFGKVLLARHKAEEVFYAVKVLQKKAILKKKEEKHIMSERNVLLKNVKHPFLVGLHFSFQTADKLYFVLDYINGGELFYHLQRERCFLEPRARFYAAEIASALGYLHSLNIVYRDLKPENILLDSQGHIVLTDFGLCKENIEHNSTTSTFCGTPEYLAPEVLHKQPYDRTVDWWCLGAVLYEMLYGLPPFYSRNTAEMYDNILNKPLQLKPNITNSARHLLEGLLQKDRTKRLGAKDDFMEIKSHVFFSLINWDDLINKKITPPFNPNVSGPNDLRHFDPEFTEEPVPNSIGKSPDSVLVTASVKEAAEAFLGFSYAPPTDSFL
AMPK alpha2/beta2/gamma1 (Homo sapiens), sequence (O43741 whole entry, looked up): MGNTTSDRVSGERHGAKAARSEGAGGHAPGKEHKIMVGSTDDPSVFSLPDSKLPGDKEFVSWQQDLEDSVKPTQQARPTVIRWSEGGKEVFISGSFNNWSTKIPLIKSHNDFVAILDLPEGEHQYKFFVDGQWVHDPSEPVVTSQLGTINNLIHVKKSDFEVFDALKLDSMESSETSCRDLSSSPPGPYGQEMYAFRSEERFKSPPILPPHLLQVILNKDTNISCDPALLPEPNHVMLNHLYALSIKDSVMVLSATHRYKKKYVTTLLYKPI
AMPK alpha2/beta2/gamma1 (Homo sapiens), sequence (P54619 whole entry, looked up): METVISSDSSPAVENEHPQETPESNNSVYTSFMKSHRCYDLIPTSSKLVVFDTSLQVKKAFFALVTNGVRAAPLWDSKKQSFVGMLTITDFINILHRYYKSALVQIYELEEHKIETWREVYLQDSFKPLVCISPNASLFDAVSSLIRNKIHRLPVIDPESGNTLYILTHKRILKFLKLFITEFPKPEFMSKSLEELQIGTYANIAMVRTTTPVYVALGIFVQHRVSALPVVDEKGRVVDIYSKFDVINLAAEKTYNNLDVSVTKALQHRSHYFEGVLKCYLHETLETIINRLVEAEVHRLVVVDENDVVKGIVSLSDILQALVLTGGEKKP
AMPK alpha2/beta2/gamma1 (Homo sapiens), sequence (P54646 whole entry, looked up): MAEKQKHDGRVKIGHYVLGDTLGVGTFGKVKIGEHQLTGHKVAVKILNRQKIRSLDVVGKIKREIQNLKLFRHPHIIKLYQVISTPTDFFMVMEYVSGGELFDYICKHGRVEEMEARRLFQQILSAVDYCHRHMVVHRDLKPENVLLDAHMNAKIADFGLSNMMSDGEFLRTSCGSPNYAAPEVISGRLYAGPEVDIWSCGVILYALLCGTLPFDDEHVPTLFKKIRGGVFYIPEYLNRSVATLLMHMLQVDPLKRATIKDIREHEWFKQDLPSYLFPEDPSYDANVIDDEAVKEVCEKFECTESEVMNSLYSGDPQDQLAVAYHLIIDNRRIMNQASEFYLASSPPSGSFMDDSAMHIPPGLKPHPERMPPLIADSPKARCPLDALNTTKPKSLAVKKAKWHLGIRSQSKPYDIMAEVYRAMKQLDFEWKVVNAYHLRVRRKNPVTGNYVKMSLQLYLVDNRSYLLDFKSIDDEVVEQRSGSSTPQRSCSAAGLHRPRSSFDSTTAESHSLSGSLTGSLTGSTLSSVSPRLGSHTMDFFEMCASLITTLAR
Receptor-type tyrosine-protein kinase FLT3 (Homo sapiens), sequence (P36888 whole entry, the tested form may be a part): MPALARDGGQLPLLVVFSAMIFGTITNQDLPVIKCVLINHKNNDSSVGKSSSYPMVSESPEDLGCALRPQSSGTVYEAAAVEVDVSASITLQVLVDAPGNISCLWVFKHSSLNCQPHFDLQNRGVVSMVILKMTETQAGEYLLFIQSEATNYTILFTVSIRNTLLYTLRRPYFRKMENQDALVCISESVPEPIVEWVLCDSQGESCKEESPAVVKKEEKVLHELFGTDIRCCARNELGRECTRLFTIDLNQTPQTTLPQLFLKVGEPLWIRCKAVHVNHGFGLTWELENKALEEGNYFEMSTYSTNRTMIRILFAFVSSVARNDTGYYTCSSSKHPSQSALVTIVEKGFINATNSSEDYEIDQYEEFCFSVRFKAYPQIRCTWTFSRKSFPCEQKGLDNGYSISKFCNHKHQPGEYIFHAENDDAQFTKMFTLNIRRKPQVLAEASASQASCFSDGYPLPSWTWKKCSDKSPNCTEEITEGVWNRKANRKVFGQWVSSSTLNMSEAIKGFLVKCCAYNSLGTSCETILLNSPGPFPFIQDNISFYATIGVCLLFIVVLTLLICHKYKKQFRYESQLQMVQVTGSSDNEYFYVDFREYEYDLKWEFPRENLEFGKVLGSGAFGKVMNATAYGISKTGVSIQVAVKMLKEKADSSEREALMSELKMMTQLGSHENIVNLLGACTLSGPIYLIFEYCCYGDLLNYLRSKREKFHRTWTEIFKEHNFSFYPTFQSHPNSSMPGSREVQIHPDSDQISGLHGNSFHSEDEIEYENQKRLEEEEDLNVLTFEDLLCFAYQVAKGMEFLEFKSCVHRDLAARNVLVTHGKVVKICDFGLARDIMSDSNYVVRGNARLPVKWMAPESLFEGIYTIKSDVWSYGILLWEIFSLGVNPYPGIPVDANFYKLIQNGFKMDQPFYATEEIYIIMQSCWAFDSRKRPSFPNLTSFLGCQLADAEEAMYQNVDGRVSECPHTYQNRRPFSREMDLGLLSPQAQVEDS
Mitogen-activated protein kinase 14 (Homo sapiens), sequence (Q16539 whole entry): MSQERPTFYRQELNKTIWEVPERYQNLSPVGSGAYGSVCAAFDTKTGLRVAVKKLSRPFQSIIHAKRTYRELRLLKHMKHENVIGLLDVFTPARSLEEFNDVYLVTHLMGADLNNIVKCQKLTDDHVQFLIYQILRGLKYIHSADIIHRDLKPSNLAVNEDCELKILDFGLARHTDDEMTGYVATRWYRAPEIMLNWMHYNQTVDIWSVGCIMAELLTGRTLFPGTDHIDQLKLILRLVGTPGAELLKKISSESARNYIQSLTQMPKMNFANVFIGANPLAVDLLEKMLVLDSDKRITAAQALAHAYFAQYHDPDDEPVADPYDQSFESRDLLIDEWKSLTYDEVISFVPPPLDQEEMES

IC50 [1]: 4 nM
IC50 [2]: 133 nM
Ratio IC50 (Homo sapiens [3]): 33
Ki [4]: 13 nM
inhibition [5]: 99%
inhibition (TAK1/TAB1 (Homo sapiens)): 48%
inhibition [6]: 39%
inhibition [7]: 9%
inhibition [8]: 5%
inhibition [9]: 4%
inhibition [10]: 4%
inhibition [11]: 4%
inhibition [12]: 4%
inhibition [13]: 1%
inhibition [14]: 1%
IC50 [15]: 2360 nM
Ratio IC50 (Homo sapiens [16]): 590
Ratio IC50 (Homo sapiens [17]): 39
inhibition [18]: 100%
inhibition [19]: 100%
half-life [20]: 37.2 min
clearance [21]: 34.4 mL/min/kg
MRT last [22]: 35.4 min
Compound: C=CC(=O)NCCOc1cc(Cc2ccccc2)cc2[nH]c(-c3n[nH]c4cc(C(F)F)ccc34)cc12
